Series [1] is described as follows: Cytotoxicity against human PBMC after 7 days by trypan blue staining. It counts as cell-based.
The subject of the next series is PBMC. Nature of the series: Cytotoxicity against human PBMC cells at 500 uM after 7 days. It counts as cell-based. To be noted: 168 h. In outline: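 Mock-infected PHA-stimulated PBMC exposed to compound in RPMI 1640 with 10% FCS and IL-2 (25 U/ml); viability measured by trypan blue staining at day 7.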
Series [2] can be described thus: Chemical stability of the compound in PBS solution at 50 degC after 4 days by HPLC. It counts as physicochemical. To be noted: buffer, 96 h. In outline:
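1 mM compound held 4 days in PBS at 50°C, or in 7 mM sodium phosphate pH 4.0 at room temperature; then analysed by reverse-phase HPLC (phosphate/heptanesulfonate pH 3.2 buffer–acetonitrile gradient, 1 ml/min).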

The test system of series [3] is Human immunodeficiency virus 1. Put plainly: Ratio of kd for HIV-1 HXB2 gp41 to kd for 3B gp120.
Series [4] has as its system Human immunodeficiency virus 1. Put plainly: Ratio of EC50 for compound pretreated HIV-1 3B isolate 42 harboring gp120 mutant infected in human CEM cells to EC50 for HIV-1 3B expressing wild type gp120. Format: functional, CCRF-CEM.
The test system of series [5] is Human immunodeficiency virus 1. Put plainly: Ratio of ka for HIV-1 3B gp120 to ka for HIV-1 HXB2 gp41.
In series [6] the test system is Human immunodeficiency virus 1. Put plainly: Antiviral activity against HIV-1 3B cells infected in human PBMC cells assessed as inhibition of virus-induced cytopathicity after 3 to 4 days by microscopic analysis. It counts as functional, organism-based. Particulars: Human immunodeficiency virus 1, 3B.

This note sets out measurements from ChEMBL document CHEMBL1671680, “Pradimicin S, a highly soluble nonpeptidic small-size carbohydrate-binding antibiotic, is an anti-HIV drug lead for both microbicidal and systemic use” (Antimicrob Agents Chemother, 2010).

Structures are written as SMILES. pEC50: −log10 of the molar value. Bounds are passed on as bounds.

Compound `CN[C@@H]1[C@H](O[C@@H]2OC[C@@H](O)[C@H](O)[C@H]2O)[C@@H](O)[C@H](O[C@H]2c3cc(C)c(C(=O)N[C@H](C)C(=O)O)c(O)c3-c3c(cc4c(c3O)C(=O)c3cc(OC)cc(O)c3C4=O)[C@@H]2O)O[C@@H]1C` [PRADIMICIN A] came in with a CC50 at 168 h in series [1] of over 50 µM.
In the series on PBMC, `CN[C@@H]1[C@H](O[C@@H]2O[C@H](CO)[C@@H](O)[C@H](OS(=O)(=O)O)[C@H]2O)[C@@H](O)[C@H](O[C@H]2c3cc(C)c(C(=O)N[C@H](C)C(=O)O)c(O)c3-c3c(cc4c(c3O)C(=O)c3cc(OC)cc(O)c3C4=O)[C@@H]2O)O[C@@H]1C` [PRADIMICIN S] yielded an Activity of over 95%. Further, in series [2], the Stability entry is “Stable”. The kd ratio in series [3] was 5. Further, in series [4], the “Ratio EC50” value is given as “>=20”. The ka ratio in series [5] came out at 10. Also, in series [6], the negative-log EC50 (pEC50) is 5.07.
